From ChEMBL document CHEMBL1255362, “Mutations in human immunodeficiency virus type 1 integrase confer resistance to the naphthyridine L-870,810 and cross-resistance to the clinical trial drug GS-9137” (Antimicrob Agents Chemother, 2008)

Key:
Type in all cases: functional, organism-based
[1] = test system: Human immunodeficiency virus 1; test: Antiviral activity against HIV 1 3B harboring integrase L34M mutant infected in MT-4 cells assessed as inhibition of virus-induced cytopathic effect by MTT assay selected after 40 passages in presence of compound; details: Human immunodeficiency virus 1, 3B, MT4
Summary of the method: (§1)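 MT-4 cells (RPMI 1640, 10% heat-inactivated FCS, 2 mM L-glutamine, 37°C, 5% CO2) infected with 100 to 300 CCID50 of virus, titrated on MT-4 cells. Fivefold serial drug dilutions were present during infection. Protection from viral CPE was read by MTT reduction to formazan, measured spectrophotometrically. IC50 is the concentration giving 50% protection.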

[2] = test system: Human immunodeficiency virus 1; test: Antiviral activity against HIV 1 3B harboring integrase E92Q, S230N and L34M triple mutant infected in MT-4 cells assessed as inhibition of virus-induced cytopathic effect by MTT assay selected after 60 passages in presence of compound; details: Human immunodeficiency virus 1, 3B, MT4; summary of the method: as §1
[3] = test system: Human immunodeficiency virus 1; test: Antiviral activity against HIV 1 3B harboring integrase E92Q S230N double mutant infected in MT-4 cells assessed as inhibition of virus-induced cytopathic effect by MTT assay selected after 20 passages in presence of compound; details: Human immunodeficiency virus 1, 3B, MT4; summary of the method: as §1
[4] = test system: Human immunodeficiency virus 1; test: Antiviral activity against HIV 1 RIN HIV 1 RIN harboring integrase gene infected in MT-4 cells assessed as inhibition of virus-induced cytopathic effect by MTT assay after 40 passages selected in presence of compound; details: Human immunodeficiency virus 1, RIN, MT4; summary of the method: as §1
[5] = test system: Human immunodeficiency virus 1; test: Antiviral activity against HIV 1 RIN HIV 1 RIN harboring integrase gene infected in MT-4 cells assessed as inhibition of virus-induced cytopathic effect by MTT assay after 60 passages selected in presence of compound; details: Human immunodeficiency virus 1, RIN, MT4; summary of the method: as §1
[6] = test system: Human immunodeficiency virus 1; test: Antiviral activity against HIV 1 3B infected in MT-4 cells assessed as inhibition of virus-induced cytopathic effect by MTT assay; details: Human immunodeficiency virus 1, 3B, MT4; summary of the method: as §1
[7] = test system: Human immunodeficiency virus 1; test: Antiviral activity against HIV 1 RIN harboring integrase gene infected in MT-4 cells assessed as inhibition of virus-induced cytopathic effect by MTT assay after 20 passages selected in presence of compound; details: Human immunodeficiency virus 1, RIN, MT4
[8] = test system: Human immunodeficiency virus 1; test: Antiviral activity against HIV 1 RIN harboring integrase gene infected in MT-4 cells assessed as inhibition of virus-induced cytopathic effect by MTT assay; details: Human immunodeficiency virus 1, RIN, MT4; summary of the method: as §1
[9] = test system: Human immunodeficiency virus 1; test: Antiviral activity against HIV 1 NL4.3 integrase E92Q mutant infected in human MT-4 cells assessed as inhibition of virus-induced cytopathic effect by MTT assay; details: Human immunodeficiency virus 1, NL4.3, MT4; summary of the method: as §1
[10] = test system: Human immunodeficiency virus 1; test: Antiviral activity against HIV 1 NL4.3 harboring integrase L74M mutant infected in human MT-4 cells assessed as inhibition of virus-induced cytopathic effect by MTT assay; details: Human immunodeficiency virus 1, NL4.3, MT4; summary of the method: as §1
[11] = test system: Human immunodeficiency virus 1; test: Antiviral activity against HIV 1 NL4.3 integrase S230N mutant infected in human MT-4 cells assessed as inhibition of virus-induced cytopathic effect by MTT assay; details: Human immunodeficiency virus 1, NL4.3, MT4; summary of the method: as §1
[12] = test system: Human immunodeficiency virus 1; test: Antiviral activity against HIV 1 NL4.3 assessed as inhibition of virus-induced cytopathic effect by MTT assay; details: Human immunodeficiency virus 1, NL4.3; summary of the method: as §1
[13] = test system: Human immunodeficiency virus 1; test: Antiviral activity against HIV 1 3B infected in MT-4 cells assessed as inhibition of virus-induced cytopathic effect by MTT assay selected after 50 passages in presence of compound; details: Human immunodeficiency virus 1, 3B, MT4
Summary of the method: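 Selected strains came from serial passage of HIV-1(IIIB) in MT-4 cells, started at MOI 0.01 with drug at 0.005 µM. Cultures were checked for CPE every 3 to 4 days. Supernatant from CPE-positive cultures went onto fresh cells at equal or higher drug concentration; cultures without breakthrough were subcultured at the same concentration. Susceptibility was tested by the MT-4/MTT CPE assay.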

## c1cc(CN2CCCNCCNCCCNCC2)ccc1CN1CCCNCCNCCCNCC1 [PLERIXAFOR]
[1]
  EC50: 28 nM
[2]
  EC50: 56 nM
[3]
  EC50: 49 nM
[4]
  EC50: 8 nM
[5]
  EC50: 8 nM
[6]
  EC50: 34 nM
[7]
  EC50: 8 nM
[8]
  EC50: 14 nM

## Cc1nnc(C(=O)NC(C)(C)c2nc(C(=O)NCc3ccc(F)cc3)c(O)c(=O)n2C)o1
[9]
  EC50: 15 nM
[10]
  EC50: 7 nM
[4]
  EC50: 25 nM
[5]
  EC50: 68 nM
[7]
  EC50: 10 nM
[11]
  EC50: 9 nM
[12]
  EC50: 5 nM
[8]
  EC50: 6 nM

## CC(C)c1nc(CN(C)C(=O)N[C@H](C(=O)N[C@@H](Cc2ccccc2)C[C@H](O)[C@H](Cc2ccccc2)NC(=O)OCc2cncs2)C(C)C)cs1 [RITONAVIR]
[9]
  EC50: 58 nM
[1]
  EC50: 69 nM
[2]
  EC50: 60 nM
[3]
  EC50: 69 nM
[10]
  EC50: 60 nM
[4]
  EC50: 42 nM
[5]
  EC50: 41 nM
[6]
  EC50: 55 nM
[7]
  EC50: 39 nM
[11]
  EC50: 90 nM
[12]
  EC50: 130 nM
[8]
  EC50: 43 nM

## O=C(NCc1ccc(F)cc1)c1nc(N2CCCCS2(=O)=O)c2cccnc2c1O
[9]
  EC50: 73 nM
[1]
  EC50: 170 nM
[2]
  EC50: 550 nM
[3]
  EC50: 110 nM
[10]
  EC50: 4 nM
[4]
  EC50: 64 nM
[13]
  IC50: 1100 nM
[5]
  EC50: 190 nM
[6]
  EC50: 5 nM
[7]
  EC50: 18 nM
[11]
  EC50: 7 nM
[12]
  EC50: 4 nM
[8]
  EC50: 4 nM

## COc1cccc2c1c(C(=O)/C=C(\O)C(=O)O)cn2Cc1ccc(F)cc1
[9]
  EC50: 660 nM
[1]
  EC50: 1860 nM
[2]
  EC50: 3610 nM
[3]
  EC50: 1890 nM
[10]
  EC50: 320 nM
[4]
  EC50: 1080 nM
[5]
  EC50: 2610 nM
[6]
  EC50: 390 nM
[7]
  EC50: 520 nM
[11]
  EC50: 490 nM
[12]
  EC50: 560 nM
[8]
  EC50: 440 nM

## Cc1ccnc2c1NC(=O)c1cccnc1N2C1CC1 [NEVIRAPINE]
[1]
  EC50: 350 nM
[2]
  EC50: 310 nM
[3]
  EC50: 380 nM
[4]
  EC50: 150 nM
[5]
  EC50: 150 nM
[6]
  EC50: 460 nM
[8]
  EC50: 170 nM

## Cc1cn([C@H]2C[C@H](N=[N+]=[N-])[C@@H](CO)O2)c(=O)[nH]c1=O [ZIDOVUDINE]
[9]
  EC50: 7 nM
[1]
  EC50: 4 nM
[2]
  EC50: 7 nM
[3]
  EC50: 18 nM
[10]
  EC50: 5 nM
[4]
  EC50: 22 nM
[5]
  EC50: 22 nM
[6]
  EC50: 18 nM
[7]
  EC50: 22 nM
[11]
  EC50: 6 nM
[12]
  EC50: 7 nM
[8]
  EC50: 18 nM

## COc1cc2c(cc1Cc1cccc(Cl)c1F)c(=O)c(C(=O)O)cn2[C@H](CO)C(C)C
[9]
  EC50: 12 nM
[1]
  EC50: 50 nM
[2]
  EC50: 77 nM
[3]
  EC50: 33 nM
[10]
  EC50: 0.6 nM
[4]
  EC50: 18 nM
[5]
  EC50: 59 nM
[6]
  EC50: 1 nM
[7]
  EC50: 15 nM
[11]
  EC50: 0.9 nM
[12]
  EC50: 0.7 nM
[8]
  EC50: 0.7 nM
